Screening data deposited in PubChem by several laboratories.
Most compounds without a hit are left out; they make up all but 5.3% or so of the library.
Calb FLC = affects C. albicans growth with fluconazole. C. albicans CaCi-2 (fluconazole-resistant clinical isolate) + fluconazole, Alamar Blue growth, 48 h. growth inhibition, % (concentration not given with the values). actives 0.57% (n = 300,000);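 active = growth inhibition above about 58% in most replicates, limit read from the data, passing the limit was not always enough; inconclusive = exactly half the replicates above a set limit; inactive = most replicates below a set limit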;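 also: all wells also contain fluconazole at 8 µg/ml as a sub-toxic cotreatment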
Beta cell apopt = blocks beta cell apoptosis | AID 435005 | protection from apoptosis, % (concentration not given with the values) | actives 0.8% (n = 300,000) | INS-1E cytokine-induced death, ATP luminescence, 48 h; percent of positive-control rescue, neutral wells zero;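 active = Every replicate reaches about 75%, or at least half do and their mean reaches it too, limit read from the data; inconclusive = At least half of replicates reach the limit but their mean does not; inactive = Under half of replicates reach the limit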;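 also: higher means more ATP so stronger rescue from cytokine killing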
Mdm2-MdmX inh = inhibitors of human Mdm2/MdmX interaction. inhibition, % at 8 µM. SaOS-2 split-luciferase Mdm2/MdmX complementation, luminescence. O15151+Q00987. actives 3% (n = 330,000);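 active = inhibition of at least 50% at 8 µM in the primary screen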
Target sequence (O15151 whole entry, looked up): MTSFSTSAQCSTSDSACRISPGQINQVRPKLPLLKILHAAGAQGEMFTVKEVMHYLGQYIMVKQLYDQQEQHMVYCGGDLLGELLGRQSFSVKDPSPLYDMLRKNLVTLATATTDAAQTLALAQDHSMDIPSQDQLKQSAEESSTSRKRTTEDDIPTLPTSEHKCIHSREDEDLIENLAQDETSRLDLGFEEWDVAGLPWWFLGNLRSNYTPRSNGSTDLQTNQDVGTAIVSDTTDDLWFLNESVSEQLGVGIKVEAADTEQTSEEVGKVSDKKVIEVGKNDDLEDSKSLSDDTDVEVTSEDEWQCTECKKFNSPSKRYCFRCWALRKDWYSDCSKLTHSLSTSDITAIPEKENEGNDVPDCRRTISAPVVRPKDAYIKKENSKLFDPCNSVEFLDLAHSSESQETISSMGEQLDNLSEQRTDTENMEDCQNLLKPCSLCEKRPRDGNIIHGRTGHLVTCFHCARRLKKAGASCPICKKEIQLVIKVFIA
Target sequence (Q00987 whole entry, looked up): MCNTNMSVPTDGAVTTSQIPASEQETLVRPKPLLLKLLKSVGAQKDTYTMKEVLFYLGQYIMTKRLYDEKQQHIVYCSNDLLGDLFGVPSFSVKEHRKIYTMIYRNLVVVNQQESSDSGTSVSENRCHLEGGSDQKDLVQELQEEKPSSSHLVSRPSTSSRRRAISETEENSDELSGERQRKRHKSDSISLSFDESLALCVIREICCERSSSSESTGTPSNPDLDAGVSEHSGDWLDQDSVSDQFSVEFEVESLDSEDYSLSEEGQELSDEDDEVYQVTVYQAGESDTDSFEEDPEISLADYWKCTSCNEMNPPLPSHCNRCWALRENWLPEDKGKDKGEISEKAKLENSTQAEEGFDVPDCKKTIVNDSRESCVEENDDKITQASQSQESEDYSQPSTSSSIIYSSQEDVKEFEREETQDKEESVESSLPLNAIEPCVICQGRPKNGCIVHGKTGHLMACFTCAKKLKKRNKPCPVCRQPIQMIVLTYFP
CSC inhib = cancer stem cell inhibition | cancer stem cell-like cells viability, luminescence | inhibition, % at 7.5 µM | actives 1.1% (n = 300,000); in the data active = inhibition above about 75%; inconclusive = no clear call, values can overlap the other calls; tested in HMLE shEcad cells
NLRP3 yeast inh = NALP3 inhibition in yeast | Yeast reconstituted NLRP3/ASC/caspase-1, beta-gal luminescence, 24 h | actives 0.39% (n = 330,000) | inhibition, % at 10 µM | AID 2825;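 active = inhibition of 50% or more; inactive = inhibition below 50%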
T cruzi inh = blocks replication of Trypanosoma cruzi | T. cruzi beta-gal in NIH3T3, luminescence, 90 h | inhibition, % (concentration not given with the values) | actives 1.4% (n = 300,000);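 active = mean inhibition across valid replicates above about 55%, limit read from the data; inconclusive = mean below that limit but half or more replicates reach it; inactive = mean below it, under half of replicates reach it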;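 also: signal also drops with host cell toxicity which is not excluded here; higher percent means less beta-gal luminescence so fewer parasites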
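System: Mouse NIH/3T3 fibroblasts infected with β-gal-expressing T. cruzi Tulahuen C4 | Quantity: NIH/3T3 cells, 5,000 per well | Reagent: 5000 reporter trypomastigotes per well | Dosing: Compound pinned at 50 nL/well, DMSO | Schedule: 3 h host attachment, then at least 90 h co-culture | Detection: GalScreen luminescence, 60 min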
Mdm2-MdmX conf = confirmation of human Mdm2/MdmX interaction inhibitors; shares compounds with Mdm2-MdmX inh; Mdm2-MdmX binding, luminescent assay; inhibition, % at 8 µM; actives 55% (n = 10,000); AID 489028; in the data active = inhibition above about 40%
Full FLuc ctr = inhibits full-length luciferase, flagging false Mdm2/MdmX hits | inhibition, % at 8 µM | SaOS-2 full-length luciferase counterscreen, luminescence | shares compounds with Mdm2-MdmX inh | actives 77% (n = 6,200);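 active = mean inhibition at 8 µM reaching about 37%, which flags the compound as non-specific, limit read from the data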;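 also: p53-null SaOS-2 cells with luciferase driven by a doxycycline-inducible promoter; compound on cells about two nights before reading with doxycycline added after day one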
A number is an active result; – = inactive; ? = inconclusive; · = not tested or not shown.

SMILES | Calb FLC | Beta cell apopt | Mdm2-MdmX inh | CSC inhib | NLRP3 yeast inh | T cruzi inh | Mdm2-MdmX conf | Full FLuc ctr
Fc1ccc(C2=Nn3c(Cc4ccccc4)nnc3SC2)cc1 | – | – | – | – | – | – | · | ·
COCC(C)n1c(C)cc(C(=O)COC(=O)c2n[nH]c3ccccc23)c1C (centres undefined) | – | – | – | – | – | – | · | ·
CCOc1ccc(N(CC(=O)NCc2ccc(F)cc2)C(=O)c2snc(C(N)=O)c2N)cc1 | – | – | – | – | – | – | · | ·
COc1ccc([C@H]2CC(=O)C=C(c3cc(F)ccc3OC)C2)cc1 | · | – | – | – | – | · | · | ·
CCc1ccc(N(CC(=O)Nc2nc3ccc(C)cc3s2)S(=O)(=O)c2c(C)noc2C)cc1 | – | · | 60 | 106 | – | – | – | ·
CC1=C(/C=N/Nc2ccc([N+](=O)[O-])cc2[N+](=O)[O-])C(C)(C)CCC1 | – | – | – | – | – | – | · | ·
CCN(CC)CCn1c(NC(=O)c2ccc(C)cc2)nc2ccccc21 | – | – | – | – | – | – | · | ·
CCC(C)NC(=O)c1c(N)n(/N=C/c2cccnc2)c2nc3ccccc3nc12 (centres undefined) | – | – | 65 | – | – | – | 60 | 61
Cc1nc(C)c(C(=O)Nc2cccc(Cl)c2)o1 | – | – | – | – | – | – | · | ·
Cc1ccc(Cn2nnnc2CN2CCC(c3nc4ccc(Cl)cc4[nH]3)CC2)cc1 | ? | – | 58 | – | – | – | – | 46
COc1cc(C2NC(=O)NC(C)=C2C(=O)OC2CCCC(C)C2)cc(Br)c1O (centres undefined) | – | – | – | – | – | – | · | ·
CCOC(=O)c1c(C)nc2sc(C(N)=O)c(N)c2c1-c1ccc(OC)cc1 | – | – | – | – | – | – | · | ·
NCCCCCc1nnc(SCc2ccc(Cl)cc2Cl)o1 | – | – | – | – | – | – | · | ·
Cc1ccc(C(=O)N(CN2CCCC2=O)c2ccccc2)cc1 | – | – | – | – | – | – | · | ·
COc1ccc(CC(=O)NN2C(=O)c3ccccc3C2=O)cc1 | – | – | – | – | – | – | · | ·
COc1ccc(-n2nc(C(=O)NCC(=O)Nc3cc(OC)c(OC)c(OC)c3)c3ccccc3c2=O)cc1 | – | – | 51.5 | – | – | – | – | ·
COC(=O)c1ccc(CSc2n[nH]c(C)n2)o1 | – | – | – | – | – | – | · | ·
Cc1c(C(=O)N/N=C/c2ccc(N(C)C)cc2)[nH]c2ccc(Cl)cc12 | – | – | 64.7 | – | – | – | 51.3 | 69.2
CCOC(=O)c1sc(NC(=O)CSc2nc3c(cc2C#N)CCCCC3)c(C#N)c1C | – | – | 72 | – | – | – | – | ·
Cn1c(=O)[nH]c(=O)c2c1nc(SCC(N)=O)n2Cc1cccc(Br)c1 | · | – | 63 | – | – | – | – | ·
O=C(CCCN1C(=O)/C(=C/c2ccccc2Cl)SC1=S)Nc1cccnc1 | – | – | 86.5 | – | – | – | 72.8 | –
CCNC(=O)CC1SC(=Nc2ccc(C)cc2)NC1=O (centres undefined) | ? | – | – | – | – | – | · | ·
Cc1cc(N)c2cc(NC(=O)/C=C/c3ccccc3Cl)ccc2n1 | – | 109.1 | 100.4 | 141.4 | – | – | 99.8 | 51.5
CCc1nc(N2CCN(C(=O)CCl)CC2)c2c3c(sc2n1)CC(C)CC3 (centres undefined) | – | – | 100 | – | – | – | – | ·
CCOc1cc(S(=O)(=O)N(CC)CC)c(OCC)cc1-n1cnnn1 | – | · | – | · | – | – | · | ·
SMILES | Calb FLC | Beta cell apopt | Mdm2-MdmX inh | CSC inhib | NLRP3 yeast inh | T cruzi inh | Mdm2-MdmX conf | Full FLuc ctr
Cc1ccc2c(c1)c(N=O)c(O)n2Cc1ccc(Cl)cc1 | – | – | 60 | 104 | – | – | – | ·
CC(=O)NC(c1cccs1)c1cc(F)c2cccnc2c1O (centres undefined) | · | 91 | 63 | – | – | · | 67 | –
CCN(C[C@H]1N[C@@](CC)(C(=O)OC)[C@H]2C(=O)N(Cc3ccccc3)C(=O)[C@@H]12)C(=O)Nc1ccc(C)cc1 | · | · | – | · | – | · | · | ·
Cc1ccc(-c2nc3c(c(=O)[nH]c(=O)n3Cc3ccccc3)n2C)s1 | – | – | 62 | – | – | – | – | ·
Cc1ccc2c(c1)C(=O)C(=O)N2CCOc1ccccc1 | – | – | 65 | – | – | – | 46 | 95
COc1ccc(-c2cc(C(=O)Nc3cc(C)ccc3O)no2)cc1 | – | – | 57 | – | – | – | – | ·
COc1ccc(-c2nn(-c3ccccc3)cc2/C=C2/SC(=S)N(Cc3ccco3)C2=O)c(C)c1 | – | – | 58.7 | – | – | – | – | ·
Cc1ccc(CCC(=O)Nc2ncc(Cc3cccc(Cl)c3Cl)s2)o1 | – | · | 69 | · | – | – | 66 | 76
OCCN1CCN(c2nc(-c3ccccc3)nc3c2oc2ccccc23)CC1 | – | – | 54 | – | – | – | – | 54
COc1ccc(S(=O)(=O)N2CCOc3ccccc32)cc1 | – | – | 60.5 | – | – | – | 63.0 | 54.2
CCC(C)Sc1ccc(-c2nc3ccc(C)cn3c2NCc2ccccc2)cc1OC (centres undefined) | – | 96.8 | 97.4 | – | – | – | 57.0 | 39.2
COc1cc(CNCCc2ccccc2)cc(Cl)c1OCc1ccccc1 | – | – | 78 | ? | – | – | – | ·
COc1cc2nc(SCc3c(C)noc3C)n(CCC3=CCCCC3)c(=O)c2cc1OC | – | · | 87 | – | – | – | 52 | 50
O=S(=O)(NCc1cc(-c2ccccc2)no1)c1ccccc1Cl | – | – | – | – | – | – | · | ·
CCOC(=O)N1CCC(NC(=O)c2cnn3c(C(F)(F)F)cc(-c4cccc(OC)c4)nc23)CC1 | – | · | 61.5 | · | – | – | – | ·
O=C(CCN1C(=O)/C(=C/c2cccs2)SC1=S)Nc1ccc(O)cc1 | – | · | – | – | – | – | · | ·
COc1ccc(C[C@H]2CN3C(=NC[C@@H]3Cc3ccccc3)N2CCNC(=O)c2ccc(C)c(Br)c2)cc1 | – | – | 100 | – | – | – | 42 | 57
CCOc1ccccc1-c1nc(-c2ccc(NC(=O)Cc3ccc(OC)cc3)cc2)no1 | – | – | 57 | – | – | – | – | ·
Cc1ccc(S(=O)(=O)NNC(=O)C2CCN(S(=O)(=O)c3ccc(C)cc3)CC2)cc1 | – | – | – | – | – | – | · | ·
O=c1c(CN2CCN(c3ccccn3)CC2)coc2ccccc12 | – | – | – | – | – | – | · | ·
CC(NCC(O)COC1CCC(C(C)(C)C)CC1)c1ccccc1 (centres undefined) | – | – | 55 | · | – | 75 | – | 77
O=[N+]([O-])c1ccccc1/C=C/C=N/Nc1nc(N2CCCCC2)nc(N2CCCCC2)n1 | – | – | – | – | – | – | · | ·
COc1ccc(/C(C)=N/OCC(=O)N=Nc2c(O)[nH]c3ccc(Br)cc23)cc1 | – | – | 52.6 | – | – | – | – | ·
